Test results as given in ChEMBL document CHEMBL1125626, “Synthesis and structure-activity relationship of new cephalosporins with amino heterocycles at C-7. Dependence of the antibacterial spectrum and beta-lactamase stability on the pKa of the C-7 heterocycle” (1991).
Values after ≈ are worked out from the molar mass of the structure shown.

Assays:
Staphylococcus aureus [1] = test: Minimum inhibitory concentration against Staphylococcus aureus A4 (inoculum, 10e5 cfu per spot); format: functional
Outline: (§1)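 MIC in µg/mL, determined in Jewell and Permain growth medium with spot inoculation at 10^5 cfu per spot.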

Escherichia coli [2] = test: Minimum inhibitory concentration against Escherichia coli X4 (inoculum, 10e4 cfu per spot)
Escherichia coli [3] = test: Minimum inhibitory concentration against Escherichia coli DCO (inoculum, 10e4 cfu per spot); format: functional
Outline: (§2)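 MIC in µg/mL, determined in Jewell and Permain growth medium with spot inoculation at 10^4 cfu per spot. P99 is described as a constitutive type I lactamase producer.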

Escherichia coli [4] = test: Minimum inhibitory concentration against Escherichia coli DC2 (inoculum, 10e4 cfu per spot); format: functional; outline: as §2
Klebsiella pneumoniae = test: Minimum inhibitory concentration against Klebsiella pneumoniae A24 (inoculum, 10e5 cfu per spot); format: functional; outline: as §1
Pseudomonas aeruginosa = test: Minimum inhibitory concentration against Pseudomonas aeruginosa A21 (inoculum, 10e5 cfu per spot); format: functional; outline: as §1
Serratia marcescens = test: Minimum inhibitory concentration against Serratia marcescens A16 (inoculum, 10e5 cfu per spot); format: functional; outline: as §1
Enterobacter cloacae [5] = test: Minimum inhibitory concentration against Enterobacter cloacae P99 (inoculum, 10e4 cfu per spot); format: functional; outline: as §2
Proteus vulgaris = test: Minimum inhibitory concentration against Proteus vulgaris Pv9 (inoculum, 10e5 cfu per spot)
Streptococcus pyogenes = test: Minimum inhibitory concentration against Streptococcus pyogenes (inoculum, 10e5 cfu per spot) A1; format: functional; outline: as §1
Escherichia coli [6] = test: Minimum inhibitory concentration against Escherichia coli A8 (inoculum, 10e5 cfu per spot); format: functional; outline: as §1
Klebsiella aerogenes [7] = test: Minimum inhibitory concentration against Klebsiella aerogenes X5L (inoculum, 10e4 cfu per spot); format: functional; outline: as §2
Klebsiella aerogenes [8] = test: Minimum inhibitory concentration against Klebsiella aerogenes X6 (inoculum, 10e4 cfu per spot); format: functional; outline: as §2
Proteus mirabilis = test: Minimum inhibitory concentration against Proteus mirabilis A18 (inoculum, 10e5 cfu per spot); format: functional; outline: as §1
Staphylococcus aureus [9] = test: Minimum inhibitory concentration against Staphylococcus aureus A6 (inoculum, 10e5 cfu per spot); format: functional; outline: as §1
Enterobacter cloacae [10] = test: Minimum inhibitory concentration against Enterobacter cloacae P99 (inoculum, 10e4 cfu per spot)(type I lactamase producer); format: functional; outline: as §2
Escherichia coli [11] = test: Minimum inhibitory concentration against Escherichia coli TEM X3 (inoculum, 10e4 cfu per spot)(TEM I type lactamase producer)
Enterobacter cloacae [12] = test: Minimum inhibitory concentration against Enterobacter cloacae A13 (inoculum, 10e5 cfu per spot); format: functional; outline: as §1

SMILES	MIC (Staphylococcus aureus [1]) [µg/mL]	MIC (Escherichia coli [2]) [µg/mL]	MIC (Escherichia coli [3]) [µg/mL]	MIC (Escherichia coli [4]) [µg/mL]	MIC (Klebsiella pneumoniae) [µg/mL]	MIC (Pseudomonas aeruginosa) [µg/mL]	MIC (Serratia marcescens) [µg/mL]	MIC (Enterobacter cloacae [5]) [µg/mL]	MIC (Proteus vulgaris) [µg/mL]	MIC (Streptococcus pyogenes) [µg/mL]	MIC (Escherichia coli [6]) [µg/mL]	MIC (Klebsiella aerogenes [7]) [µg/mL]	MIC (Klebsiella aerogenes [8]) [µg/mL]	MIC (Proteus mirabilis) [µg/mL]	MIC (Staphylococcus aureus [9]) [µg/mL]	MIC (Enterobacter cloacae [10]) [µg/mL]	MIC (Escherichia coli [11]) [µg/mL]	MIC (Enterobacter cloacae [12]) [µg/mL]
CC(=O)OCC1=C(C(=O)OC(c2ccccc2)c2ccccc2)N2C(=O)[C@@H](Nc3nc4cc(C(F)(F)F)ccc4[nH]3)C2SC1 (some centres not stated)	128 (≈ 206 µM)	32 (≈ 51.4 µM)	32 (≈ 51.4 µM)	0.12 (≈ 0.193 µM)	32 (≈ 51.4 µM)	> 256	> 256	32 (≈ 51.4 µM)	> 256	1 (≈ 1.61 µM)	32 (≈ 51.4 µM)	> 256	64 (≈ 103 µM)	128 (≈ 206 µM)	2 (≈ 3.21 µM)	> 256	32 (≈ 51.4 µM)	> 256
CC(=O)OCC1=C(C(=O)OC(c2ccccc2)c2ccccc2)N2C(=O)[C@@H](Nc3nc4cc(CN)ccc4[nH]3)C2SC1 (some centres not stated)	32 (≈ 54.8 µM)	0.12 (≈ 0.206 µM)	0.12 (≈ 0.206 µM)	0.06 (≈ 0.103 µM)	1 (≈ 1.71 µM)	> 256	> 256	0.12 (≈ 0.206 µM)	64 (≈ 110 µM)	0.5 (≈ 0.857 µM)	0.12 (≈ 0.206 µM)	32 (≈ 54.8 µM)	0.25 (≈ 0.428 µM)	32 (≈ 54.8 µM)	4 (≈ 6.85 µM)	64 (≈ 110 µM)	2 (≈ 3.43 µM)	256 (≈ 439 µM)
CC1=C(C(=O)OC(c2ccccc2)c2ccccc2)N2C(=O)[C@@H](NC3=NC(C(N)=O)CN3)C2SC1 (some centres not stated)	> 256	8 (≈ 16.3 µM)	8 (≈ 16.3 µM)	2 (≈ 4.07 µM)	16 (≈ 32.5 µM)	> 256	> 256	4 (≈ 8.14 µM)	–	> 256	32 (≈ 65.1 µM)	16 (≈ 32.5 µM)	16 (≈ 32.5 µM)	> 256	> 256	8 (≈ 16.3 µM)	8 (≈ 16.3 µM)	> 256
Cn1nnnc1SCC1=C(C(=O)OC(C)(C)C)N2C(=O)[C@@H](NC3=NCCN3)C2SC1 (some centres not stated)	> 256	1 (≈ 2.21 µM)	8 (≈ 17.7 µM)	–	2 (≈ 4.42 µM)	> 256	32 (≈ 70.7 µM)	1 (≈ 2.21 µM)	–	128 (≈ 283 µM)	2 (≈ 4.42 µM)	2 (≈ 4.42 µM)	1 (≈ 2.21 µM)	> 256	> 256	8 (≈ 17.7 µM)	1 (≈ 2.21 µM)	–
CC1=C(C(=O)OC(C)(C)C)N2C(=O)[C@@H](Nc3nc4ccccc4n3CC(=O)OC(C)(C)C)C2SC1 (some centres not stated)	> 256	> 256	> 256	> 256	–	> 256	> 256	> 256	–	> 256	> 256	> 256	> 256	> 256	> 256	> 256	> 256	> 256
CC(=O)OCC1=C(C(=O)OC(c2ccccc2)c2ccccc2)N2C(=O)[C@@H](Nc3nc4c(N)cccc4[nH]3)C2SC1 (some centres not stated)	> 200	8 (≈ 14 µM)	4 (≈ 7.02 µM)	1 (≈ 1.76 µM)	> 200	> 200	> 200	4 (≈ 7.02 µM)	–	40 (≈ 70.2 µM)	40 (≈ 70.2 µM)	> 200	8 (≈ 14 µM)	200 (≈ 351 µM)	40 (≈ 70.2 µM)	> 200	128 (≈ 225 µM)	> 200
CC(=O)OCC1=C(C(=O)OC(C)(C)C)N2C(=O)[C@@H](Nc3nc4ccccc4n3C)C2SC1 (some centres not stated)	> 256	32 (≈ 69.8 µM)	64 (≈ 140 µM)	0.25 (≈ 0.545 µM)	–	> 256	> 256	64 (≈ 140 µM)	–	32 (≈ 69.8 µM)	128 (≈ 279 µM)	256 (≈ 558 µM)	256 (≈ 558 µM)	32 (≈ 69.8 µM)	32 (≈ 69.8 µM)	> 256	64 (≈ 140 µM)	> 256
CO[C@@]1(Nc2nc3ccccc3[nH]2)C(=O)N2C(C(=O)OC(c3ccccc3)c3ccccc3)=C(COC(C)=O)CSC21 (some centres not stated)	> 256	> 256	> 256	> 256	> 256	> 256	> 256	> 256	–	> 256	> 256	> 256	> 256	> 256	> 256	> 256	> 256	> 256
CO[C@@]1(NC2=NCCN2)C(=O)N2C(C(=O)OC(c3ccccc3)c3ccccc3)=C(C)CSC21 (some centres not stated)	> 256	> 256	> 256	> 256	> 256	> 256	> 256	> 256	–	> 256	> 256	> 256	> 256	> 256	> 256	> 256	> 256	> 256
CC(=O)OCC1=C(C(=O)OC(c2ccccc2)c2ccccc2)N2C(=O)[C@@H](Nc3nc4cc(C(=O)O)ccc4[nH]3)C2SC1 (some centres not stated)	256 (≈ 428 µM)	8 (≈ 13.4 µM)	8 (≈ 13.4 µM)	0.25 (≈ 0.418 µM)	32 (≈ 53.5 µM)	> 256	> 256	4 (≈ 6.68 µM)	–	8 (≈ 13.4 µM)	16 (≈ 26.7 µM)	> 256	16 (≈ 26.7 µM)	32 (≈ 53.5 µM)	32 (≈ 53.5 µM)	> 256	16 (≈ 26.7 µM)	> 256
CC1=C(C(=O)OC(c2ccccc2)c2ccccc2)N2C(=O)[C@@H](NC3=NCC(C)N3)C2SC1 (some centres not stated)	> 256	2 (≈ 4.32 µM)	8 (≈ 17.3 µM)	4 (≈ 8.65 µM)	> 256	> 256	> 256	2 (≈ 4.32 µM)	–	> 256	128 (≈ 277 µM)	40 (≈ 86.5 µM)	8 (≈ 17.3 µM)	> 256	> 256	2 (≈ 4.32 µM)	2 (≈ 4.32 µM)	> 256
CC1=C(C(=O)OC(c2ccccc2)c2ccccc2)N2C(=O)[C@@H](NC3=NCCN3C)C2SC1 (some centres not stated)	> 200	128 (≈ 277 µM)	128 (≈ 277 µM)	32 (≈ 69.2 µM)	40 (≈ 86.5 µM)	> 200	> 200	64 (≈ 138 µM)	–	> 200	40 (≈ 86.5 µM)	> 200	128 (≈ 277 µM)	> 200	> 200	128 (≈ 277 µM)	128 (≈ 277 µM)	> 200
CC1=C(C(=O)OC(c2ccccc2)c2ccccc2)N2C(=O)[C@@H](NC3=NC(c4ccc(C#N)cc4)CN3)C2SC1 (some centres not stated)	> 256	4 (≈ 7.28 µM)	2 (≈ 3.64 µM)	2 (≈ 3.64 µM)	16 (≈ 29.1 µM)	> 256	16 (≈ 29.1 µM)	4 (≈ 7.28 µM)	–	64 (≈ 116 µM)	4 (≈ 7.28 µM)	8 (≈ 14.6 µM)	8 (≈ 14.6 µM)	> 256	> 256	8 (≈ 14.6 µM)	4 (≈ 7.28 µM)	> 256
CC1=C(C(=O)OC(c2ccccc2)c2ccccc2)N2C(=O)[C@@H](NC3=NC(c4ccccc4)CN3)C2SC1 (some centres not stated)	> 256	1 (≈ 1.91 µM)	1 (≈ 1.91 µM)	0.5 (≈ 0.953 µM)	4 (≈ 7.62 µM)	> 256	–	1 (≈ 1.91 µM)	> 256	256 (≈ 488 µM)	2 (≈ 3.81 µM)	8 (≈ 15.2 µM)	2 (≈ 3.81 µM)	> 256	> 256	2 (≈ 3.81 µM)	1 (≈ 1.91 µM)	2 (≈ 3.81 µM)
CC(=O)OCC1=C(C(=O)OC(C)(C)C)N2C(=O)[C@@H](Nc3nc4cc([N+](=O)[O-])ccc4[nH]3)C2SC1 (some centres not stated)	200 (≈ 409 µM)	> 200	128 (≈ 261 µM)	8 (≈ 16.3 µM)	40 (≈ 81.7 µM)	> 200	> 200	64 (≈ 131 µM)	–	1 (≈ 2.04 µM)	40 (≈ 81.7 µM)	> 200	> 200	40 (≈ 81.7 µM)	1 (≈ 2.04 µM)	> 200	> 200	40 (≈ 81.7 µM)
CC(=O)OCC1=C(C(=O)OC(c2ccccc2)c2ccccc2)N2C(=O)[C@@H](Nc3nc4cc(O)ccc4[nH]3)C2SC1 (some centres not stated)	16 (≈ 28 µM)	0.12 (≈ 0.21 µM)	0.12 (≈ 0.21 µM)	0.016 (≈ 0.028 µM)	2 (≈ 3.5 µM)	> 256	256 (≈ 449 µM)	0.12 (≈ 0.21 µM)	32 (≈ 56.1 µM)	–	0.12 (≈ 0.21 µM)	64 (≈ 112 µM)	0.5 (≈ 0.876 µM)	0.5 (≈ 0.876 µM)	4 (≈ 7.01 µM)	128 (≈ 224 µM)	1 (≈ 1.75 µM)	128 (≈ 224 µM)
CC(=O)OCC1=C(C(=O)OC(c2ccccc2)c2ccccc2)N2C(=O)[C@@H](Nc3nc4cscc4[nH]3)C2SC1 (some centres not stated)	32 (≈ 57.1 µM)	0.5 (≈ 0.892 µM)	1 (≈ 1.78 µM)	0.06 (≈ 0.107 µM)	16 (≈ 28.5 µM)	> 256	> 256	1 (≈ 1.78 µM)	–	2 (≈ 3.57 µM)	8 (≈ 14.3 µM)	128 (≈ 228 µM)	2 (≈ 3.57 µM)	32 (≈ 57.1 µM)	4 (≈ 7.13 µM)	> 256	4 (≈ 7.13 µM)	> 256
